Assay results: ChEMBL document CHEMBL1155597, “Activity of extracts and isolated naphthoquinones from Kigelia pinnata against Plasmodium falciparum” (J Nat Prod, 2000)

Tests used:
Plasmodium falciparum [1] = assay: Antimalarial activity after 48 hrs against chloroquine-sensitive Plasmodium falciparum T9-96 by LDH reporter assay; format: functional, organism-based; conditions: T9-96, 48 h
How it was run: (§1)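 Asexual cultures kept in 5% A+ human red cells in RPMI 1640 with HEPES, glucose, NaHCO3, hypoxanthine, gentamycin and 10% A+ human serum under 1% O2/3% CO2/96% N2 at 37 °C. Ring-stage blood (1% parasitemia, 2% hematocrit) exposed 48 h to compounds at 50 µg/mL to 1.63 ng/mL final (2-fold). Modified LDH read-out: Malstat, then NBT/phenazine ethosulfate, absorbance at 650 nm. Tested twice in triplicate; IC50 ± SD.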

Plasmodium falciparum [2] = assay: Antimalarial activity after 48 hrs against chloroquine-resistant Plasmodium falciparum K1 by LDH reporter assay; format: functional, organism-based; conditions: K1, 48 h; how it was run: as §1
KB = assay: Cytotoxicity against human KB cells after 48 hrs by MTT assay; format: functional; conditions: read-out: ED50 (the source's name)
How it was run: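 KB human oral epidermal carcinoma cells in DMEM glutamax-1 + 10% HIFCS, 37 °C, 5% CO2. Log-phase cells seeded at 25 000/well and left 24 h to attach. Compounds added from DMSO (≤0.5% final), 200 to 0.064 μg/mL in 5-fold series, triplicate. After 48 h, MTT added for 4 h, formazan dissolved in DMSO, A540 blank-subtracted. Growth expressed as % of untreated control.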

[3] = Selectivity ratio of ED50 for KB cells to IC50 for Plasmodium falciparum K1; format: ADME, cell-based; conditions: human, KB cells (cytotoxicity) versus Plasmodium falciparum K1
How it was run: (§2)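 Ratio of KB ED50 to P. falciparum IC50. KB ED50 comes from the 48 h MTT assay. Parasite IC50 comes from a 48 h modified lactate dehydrogenase assay on ring-stage cultures (1% parasitemia, 2% hematocrit, A+ human RBC), 37 °C, 1% O2/3% CO2/96% N2. Compounds tested at 50 μg/mL to 1.63 ng/mL in 2-fold dilutions, twice in triplicate, with NBT/PES read at 650 nm.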

[4] = Selectivity ratio of ED50 for KB cells to IC50 for Plasmodium falciparum T9-96; format: ADME, cell-based; conditions: human, KB cells (cytotoxicity) versus Plasmodium falciparum T9-96; how it was run: as §2

With `CC(O)c1cc2c(o1)C(=O)c1ccccc1C2=O` (stereo unspecified) the IC50 (Plasmodium falciparum [1]) was 0.718 µM, the IC50 (Plasmodium falciparum [2]) was 0.627 µM and the EC50 (KB) was 3.9 µM. It also gave a selectivity ratio [3] of 6.18 and a selectivity ratio [4] of 5.4.
`CCN(CC)CCCC(C)Nc1ccnc2cc(Cl)ccc12` (stereo unspecified) [CHLOROQUINE PHOSPHATE] gave an EC50 (KB) of 43.9 µM.
For `CC1=C2C=C3C(=O)c4cc(O)ccc4C(=O)C3(O)C(C)=C2CC1` (stereo unspecified) [ISOKIGELINOL], the IC50 (Plasmodium falciparum [1]) was 11.9 µM, the IC50 (Plasmodium falciparum [2]) was 15.2 µM and the EC50 (KB) was 167 µM. For the same molecule, the selectivity ratio [3] was 12.7 and the selectivity ratio [4] was 14.
`C[C@]12CC[C@@H]3[C@H]1C=C1C(=O)c4cc(O)ccc4C(=O)[C@@]1(O2)[C@]3(C)C=O` [ISOPINNATAL] showed an IC50 (Plasmodium falciparum [1]) of 1.55 µM, an IC50 (Plasmodium falciparum [2]) of 0.763 µM and an EC50 (KB) of 14.8 µM. For the same molecule, the selectivity ratio [3] was 19.4 and the selectivity ratio [4] was 9.54.
Molecule `CC1=C2C=C3C(=O)c4ccc(O)cc4C(=O)C3(O)C(C)=C2CC1` (stereo unspecified) [KIGELINOL] has an IC50 (Plasmodium falciparum [1]) of 15.2 µM, an IC50 (Plasmodium falciparum [2]) of 16.7 µM and an EC50 (KB) of 148 µM. It also gave a selectivity ratio [3] of 8.88 and a selectivity ratio [4] of 9.74.
